According to ChEMBL document CHEMBL1150632, “Triterpenoids from Rubia yunnanensis” (2002):
Activity calls are given as the source filed them. No cut-off for these calls is given here.

What was measured:
[1] = Antiplatelet aggregation activity against 100 uM arachidonic acid-induced rabbit platelet assessed as platelet aggregation at 100 uM relative to control; type: functional, Oryctolagus cuniculus
Procedure, shortened: (§1)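 Platelets were preincubated with test sample or vehicle (0.5% DMSO) at 37 °C for 1 min. Aggregation was then triggered with arachidonic acid (100 µM), collagen (10 µg/mL), thrombin (0.1 U/mL) or PAF (2 ng/mL). Results are given as percent aggregation, mean ± SD, with significance at p < 0.05 and p < 0.01.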

[2] = Antiplatelet aggregation activity against 10 ug/mL collagen-induced rabbit platelet assessed as platelet aggregation at 100 uM relative to control; type: functional, Oryctolagus cuniculus; procedure, shortened: as §1
[3] = Antiplatelet aggregation activity against 0.1 U/mL thrombin-induced rabbit platelet assessed as platelet aggregation at 100 uM relative to control; type: functional, Oryctolagus cuniculus; procedure, shortened: as §1
[4] = Antiplatelet aggregation activity against 2 ng/mL platelet activating factor-induced rabbit platelet assessed as platelet aggregation at 100 uM relative to control; type: functional, Oryctolagus cuniculus; procedure, shortened: as §1
Platelet [5] = assay: Stimulation of rabbit platelet aggregation at 28.4 +/- 4.8 ug/mL; type: functional, cell-based; conditions: Oryctolagus cuniculus
[6] = Antiplatelet aggregation activity against 100 uM arachidonic acid-induced rabbit platelet assessed as platelet aggregation at 150 uM relative to control; type: functional, Oryctolagus cuniculus; procedure, shortened: as §1
[7] = Antiplatelet aggregation activity against 10 ug/mL collagen-induced rabbit platelet assessed as platelet aggregation at 150 uM relative to control; type: functional, Oryctolagus cuniculus; procedure, shortened: as §1
[8] = Antiplatelet aggregation activity against 0.1 U/mL thrombin-induced rabbit platelet assessed as platelet aggregation at 150 uM relative to control; type: functional, Oryctolagus cuniculus; procedure, shortened: as §1
[9] = Antiplatelet aggregation activity against 2 ng/mL platelet activating factor-induced rabbit platelet assessed as platelet aggregation at 150 uM relative to control; type: functional, Oryctolagus cuniculus; procedure, shortened: as §1
Platelet [10] = assay: Stimulation of rabbit platelet aggregation at 30.9 +/- 6.0 ug/mL; type: functional, cell-based; conditions: Oryctolagus cuniculus

SMILES | Activity [1] [%] | Activity [2] [%] | Activity [3] [%] | Activity [4] [%] | Activity (Platelet [5]) | Activity [6] [%] | Activity [7] [%] | Activity [8] [%] | Activity [9] [%] | Activity (Platelet [10])
CC(=O)O[C@@H]1C[C@@H](C(C)C)[C@]2(CO)CC[C@@]3(C)[C@H]4C(=CC[C@]3(C)[C@@H]12)[C@@]1(C)CCC(=O)C(C)(C)[C@@H]1C[C@@H]4O [RUBIARBONONE A] | 85.4 | 88.1 | 91.1 | 90.3 | Active | – | – | – | – | –
CC(C)[C@@H]1C[C@@H](O)[C@H]2[C@@]1(C)CC[C@@]1(C)[C@H]3C(=CC[C@]21C)[C@@]1(C)CC[C@H](O)C(C)(C)[C@@H]1C[C@@H]3O [RUBIARBONOL B] | – | 82.2 | – | – | – | 80.4 | 79.8 | 89.6 | 90.4 | –
CC(C)[C@@H]1C[C@@H](O)[C@H]2[C@@]1(CO)CC[C@@]1(C)[C@H]3C(=CC[C@]21C)[C@@]1(C)CC[C@H](O)C(C)(C)[C@@H]1C[C@@H]3O [RUBIARBONOL A] | 83.8 | 89.6 | 90.7 | 91.3 | – | – | – | – | – | Active
